How the values were obtained:
[1] = Inhibition of almond beta-glucosidase using 4-nitrophenyl beta-D-glucopyranoside as substrate after 30 mins by spectrophotometric analysis; set-up: species or system Prunus dulcis
How it was run: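 Reaction held 1 mM 4-nitrophenyl β-D-glucopyranoside in phosphate buffer pH 6.8 with inhibitor, preincubated at 37 °C for 5 min. Enzyme (EC 3.2.1.21, 0.075 unit) was then added, followed by 30 min at 37 °C. Na₂CO₃ (100 mM) stop, then absorbance at 400 nm. Inhibitor at 10, 20, 30, 50, 70, 80, 90 and 100, triplicates. Control without inhibitor set to 100%; IC50 from activity% vs log[inhibitor].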

[2] = Inhibition of Bacillus stearothermophilus alpha-glucosidase using 4-nitrophenyl alpha-D-glucopyranoside as substrate after 30 mins by spectrophotometric analysis; set-up: species or system Geobacillus stearothermophilus
How it was run: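 Inhibitor in phosphate buffer pH 6.8 with 1 mM 4-nitrophenyl α-D-glucopyranoside was preincubated 5 min at 37 °C. Then 0.075 unit enzyme was added and the mix held 30 min at 37 °C. Stopped with 100 mM Na₂CO₃; liberated p-nitrophenol read at 400 nm. Inhibitor levels were 1, 3, 10, 15 and 25, each in triplicate. IC50 came from an activity% vs log[inhibitor] plot, with no-inhibitor control taken as 100%.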

| SMILES | IC50 [1] [µM] | IC50 [2] [µM] |
| --- | --- | --- |
| O[C@H]1[C@H](O)[C@@H](N2CCc3ccccc32)C=C[C@@H]1N1CCc2ccccc21 | 67.7 | 18.1 |
| CC(=O)O[C@@H]1[C@@H](O)[C@H](OC(C)=O)C=C[C@H]1N1CCc2ccccc21 | 24.3 | 12.4 |
| C[C@H]1O[C@H](O[C@H]2[C@H](O)[C@@H](O)[C@@H](O[C@H]3[C@H](O)[C@@H](O)C(O)O[C@@H]3CO)O[C@@H]2CO)[C@H](O)[C@@H](O)[C@@H]1N[C@H]1C=C(CO)[C@@H](O)[C@H](O)[C@H]1O (stereo not given in full) [ACARBOSE] | 103 | 9.24 |

More lines, in order of falling IC50 [1], values ahead:

| IC50 [1] [µM] | IC50 [2] [µM] | SMILES |
| --- | --- | --- |
| 52.8 | 19.3 | CC(=O)O[C@H]1[C@H](OC(C)=O)[C@@H](n2ccc3ccccc32)C=C[C@@H]1n1ccc2ccccc21 |
| 23.1 | 11.6 | CC(=O)O[C@@H]1[C@@H](O)[C@H](OC(C)=O)C=C[C@H]1n1ccc2ccccc21 |
